# A selection: hits, their analogues and other compounds. The true share with any hit is near 1.9%.
# proKLK7 act – activates the human kallikrein-7 zymogen | 0.9% of 370,000 active | AID 652039 | P49862 | activation, % at 7 µM | purified proKLK7, EDANS-DABCYL substrate fluorescence; 100% is mature enzyme control, 0% vehicle;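 active means activation above the mean of all tested compounds plus 3 SD, computed per campaign excluding outliers beyond control limits, cut at about 13% in these data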
# Target sequence (P49862 whole entry, looked up): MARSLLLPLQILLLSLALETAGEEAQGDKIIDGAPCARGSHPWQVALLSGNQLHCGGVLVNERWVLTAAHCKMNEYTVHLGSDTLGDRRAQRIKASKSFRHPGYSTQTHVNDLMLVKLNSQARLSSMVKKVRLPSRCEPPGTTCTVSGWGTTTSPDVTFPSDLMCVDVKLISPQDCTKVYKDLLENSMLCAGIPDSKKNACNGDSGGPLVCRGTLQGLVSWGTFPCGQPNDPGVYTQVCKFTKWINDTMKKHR
# Rce1 inh – inhibitors of yeast Ras-converting enzyme | 0.27% of 290,000 active | calls only | yeast membranes, quenched prenylated peptide cleavage fluorescence | Q03530 | AID 2563;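 active means fall in fluorescence gain of 50% or more versus controls, with final raw signal at or below 3038400; inconclusive means same 50% fall but final raw signal above 3038400; inactive means fall in fluorescence gain under 50%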;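 further: plate controls were neutral control wells for no effect and wells lacking membranes for full effect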
# Target sequence (Q03530 whole entry, looked up): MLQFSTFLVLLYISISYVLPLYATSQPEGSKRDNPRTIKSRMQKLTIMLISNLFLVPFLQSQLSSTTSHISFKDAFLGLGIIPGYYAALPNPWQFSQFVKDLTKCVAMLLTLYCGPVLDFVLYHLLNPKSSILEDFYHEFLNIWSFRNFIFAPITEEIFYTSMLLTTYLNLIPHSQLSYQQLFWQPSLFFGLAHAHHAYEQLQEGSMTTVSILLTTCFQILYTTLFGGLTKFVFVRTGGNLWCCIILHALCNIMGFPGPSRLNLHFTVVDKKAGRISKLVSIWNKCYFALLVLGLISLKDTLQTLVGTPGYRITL
# Yeast superoxide – yeast age-related superoxide inhibition as caloric restriction mimetic; superoxide response (% of plate mean), % at 10 µM; S. cerevisiae aged cells, superoxide DHE fluorescence; hits give low values; 0.18% of 330,000 active;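 active means superoxide response under a set limit, about three screen SD below normal, cut at about 65% in these data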;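 further: yeast aged for seven days with compound at 30 °C before DHE staining; 100% = average MFI of all compound-treated wells on the plate with controls excluded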
# V-ATPase pH – regulators of yeast V-ATPase proton transport; 0.37% of 350,000 active; response, % at 10 µM; AID 504577; S. cerevisiae, pHLuorin cytosolic pH fluorescence; in the data active means response mostly above about 7.3%, no sharp cut-off; inactive means mostly below about 5.4%; further: actives read high
# MIN6 prolif – induces beta-cell replication in MIN6 cells | MIN6 cells proliferation, ATPlite luminescence, 48 h; cells starved in 0.2% serum; 100% = growth in 10% serum | proliferation, % at 10 µM | 0.29% of 330,000 active | AID 2380;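 active means compounds whose signal lies at least 3.5 SD above the mean of all wells on their plate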;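 further: 0% = DMSO-treated cells in low-serum medium and 100% = 10% serum control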
# T cell modulator – modulates CD8 T cell binding to vesicles; 2C CD8+ T cell-vesicle binding, flow cytometry; hits give low values; response (vesicle binding), % at 7 µM; 0.068% of 330,000 active; AID 2052;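 active means response, share of CD8 T cells binding vesicles, and their 90th percentile fluorescence all below set limits, cut at about 80% in these data, passing the limit was not always enough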;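 further: values below 100% mean blocked vesicle binding to the CD8+ T cells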
#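 Test system: purified 2C TCR transgenic mouse naive CD8+ T cells. Probe or stimulus: QL9-peptide-loaded Drosophila micro-vesicles bearing Ld, ICAM-1 and B7-1. Incubation: binding step 1.5 h, 37 °C, antibody labelling 20 min, ice. Measured by: flow cytometry of vesicle-bound cells.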
# proKLK7 act conf – confirmation of human kallikrein-7 zymogen activators; activation, % at 7 µM; 68% of 3,200 active; shares compounds with proKLK7 act; purified proKLK7, EDANS-DABCYL substrate fluorescence; scaled: vehicle 0, mature enzyme 100;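 active means activation, as change over the incubation, above the mean of all tested compounds plus 3 SD, cut at about 13% in these data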
# EDANS-DABCYL int – fluorescence interference counter-screen for KLK7 activators. shares compounds with proKLK7 act. AID 686952. 80% of 3,200 active. activation, % at 7 µM. EDANS-DABCYL substrate fluorescence interference, no enzyme, 4 h; solvent 0%, active enzyme control 100%;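 active means activation above the all-compound mean plus 3 SD, ignoring values outside control-based bounds, cut at about 4.8% in these data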;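 further: value is the 4 h activation minus the activation read at time zero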
# An asterisk follows results filed as active; i = inactive; ? = inconclusive; / = no result given; + = active, no number.
SMILES,proKLK7 act,Rce1 inh,Yeast superoxide,V-ATPase pH,MIN6 prolif,T cell modulator,proKLK7 act conf,EDANS-DABCYL int
Fc1ccc(C2C3=C(Nc4ncnn42)c2ccccc2OC3c2ccncc2)cc1 (stereo unspecified),13.2*,i,94.6,-5.4,-0.8,283.9,22.9*,25.6*
Cc1c(C=O)c2cc(OCc3ccccc3)ccc2n1C,-0.4,i,92.2,0.0,0.2,163.1,/,/
Cc1cccc(/C=C/C(=O)c2ccc(N3CCOCC3)cc2)c1,-0.5,i,107.9,/,-4.9,315.1,/,/
Cc1cccn2c(=O)c3cc(C(=O)O)n(C)c3nc12,20.6*,i,103.7,-75.2,-1.6,398.9,49.0*,48.2*
C[C@]12c3[nH]c4cc(-c5ccco5)ccc4c3CCN1C(=O)[C@@H](CC(=O)NCCN1CCOCC1)C[C@@H]2C(=O)N1CCCCC1,134.3*,/,95.4,0.6,/,/,62.6*,60.6*
O=C(c1cc2c(s1)-c1ccccc1OC2)N1CCCC1,73.9*,i,90.6,0.2,-3.3,61.4,61.7*,68.8*
COCCNS(=O)(=O)c1ccc2c(c1)C(=NO)c1cc(S(=O)(=O)NCCOC)ccc1-2,13.7*,i,100.9,-2.0,-2.0,586.9,0.9,-1.3
CCN(Cc1ccccc1)C(=O)Nc1c(Cl)cccc1Cl,-0.4,/,/,/,/,/,/,/
O=C(CN1CCN(c2ccccn2)CC1)Nc1cccc(S(=O)(=O)N2CCOCC2)c1,-0.2,i,117.9,-0.6,-1.2,358.4,/,/
O=S(=O)(c1ccccc1)c1cnn2c(C(F)(F)F)cc(-c3ccccc3)nc12,0.3,i,94.3,-7.4,0.6,i,/,/
C[C@H]1COc2c(N3CCN(C)CC3)c(F)cc3c(=O)c(C(=O)O)cn1c23,171.7*,+,107.6,9.3,-2.1,268.5,54.9*,56.2*
O=C1CCCc2nc3c(cc21)C(O)Oc1ccccc1-3 (stereo unspecified),70.7*,i,93.3,15.8*,-1.7,312.2,52.1*,64.8*
CC[C@]12c3[nH]c4ccc(Cl)cc4c3CCN1C(=O)[C@@H](CC(=O)NCCc1ccccn1)C[C@@H]2C(=O)N1CCN(C(=O)c2ccco2)CC1,0.4,/,98.7,-3.4,/,/,/,/
COc1cc(-c2ccc3oc(-c4ccsc4)c(C#CC4(O)CCCCC4)c3c2)cc(OC)c1OC,12.8*,i,/,-1.2,-8.1,/,9.9,9.6*
COC(=O)[C@]12C[C@H](CC(=O)N3CCC(c4ccccc4)CC3)C(=O)N(CCC3=CCCCC3)C1=C[C@H](C(C)C)O[C@@H]2C1CC1,0.2,/,/,/,/,/,/,/
O=C(NCCCN1CCCC1=O)c1ccccc1OCc1ccc(Cl)cc1Cl,-0.4,/,91.4,-2.9,-1.0,563.4,/,/
Cc1ccc2nc3ccc(N4CCN(C)CC4)nn3c(=O)c2c1,39.6*,i,104.0,6.6,-4.5,200.1,12.1,12.9*
COc1ccc(-c2c(C)oc3c(CN4CCCCC4C)c(O)ccc3c2=O)cc1 (stereo unspecified),41.0*,?,75.3,-1.8,0.7,256.7,49.8*,51.8*
CCN(CC)c1ccc(NC(=S)NCC2CCCO2)cc1 (stereo unspecified),0.3,i,93.7,3.0,0.0,201.5,/,/
c1ccc2c(c1)CCN(C1=Nc3cccc4cccc1c34)C2,14.1*,/,/,-3.0,-1.8,/,6.6,8.2*
C=CCNC(=S)NNC(=O)c1cccn(Cc2ccc(Cl)cc2)c1=O,27.3*,i,103.5,1.3,-1.6,416.7,38.9*,46.6*
N#C/C(=C\c1ccc(-c2nc3ccccc3s2)o1)C(N)=O,17.2*,i,123.4,-3.3,-2.3,184.8,7.4,5.9*
CC1CC(=O)NN1C(=O)c1ccccc1 (stereo unspecified),0.0,i,116.3,3.9,4.7,230.5,/,/
Cc1ccc(-c2cn3cccnc3n2)cc1,84.7*,i,108.1,-2.7,-4.3,104.7,63.9*,69.1*
COC(=O)[C@@H](NS(=O)(=O)c1ccc(F)cc1Br)C(C)C,-0.1,/,/,0.0,/,/,/,/
SMILES,proKLK7 act,Rce1 inh,Yeast superoxide,V-ATPase pH,MIN6 prolif,T cell modulator,proKLK7 act conf,EDANS-DABCYL int
COc1ccc(CCN=C(N)NS(=O)(=O)c2ccc(C)c(C)c2)cc1OC,-0.4,i,97.8,-2.9,5.0,313.0,/,/
CCCCNS(=O)(=O)CC1NCc2cc(F)ccc21 (stereo unspecified),-0.1,/,/,/,/,/,/,/
CCN(CC)CCN1C(=O)c2ccccc2NC1c1ccc(C)cc1 (stereo unspecified),74.6*,i,111.5,-3.1,2.2,231.7,28.8*,37.1*
COc1ccc(-c2cc(=O)c3cccc(CC(=O)O)c3o2)cc1,79.5*,/,/,/,/,/,82.5*,81.5*
O=[N+]([O-])c1cccc(NC(=S)Nc2nc(-c3ccccc3Cl)cs2)c1,-0.7,i,106.3,2.5,-7.3,285.4,/,/
COC(=O)C1=C(C)NC2=C(C(=O)CCC2)C1c1cn(Cc2ccc(Cl)cc2Cl)nc1-c1ccccc1 (stereo unspecified),-19.2,i,91.9,11.0,-3.7,187.5,/,/
CCNS(=O)(=O)c1ccc2c3c(cccc13)C(=O)N2,85.9*,i,103.5,2.9,-0.4,425.7,67.8*,81.8*
CC(CC(F)(F)F)N1CCC(n2nccc2NC(=O)CCOc2ccccc2)CC1 (stereo unspecified),-0.2,i,83.8,0.8,-2.3,425.3,/,/
Cc1c(-c2cccc(NC(=O)c3cccs3)c2)nc2ncccn12,61.9*,i,115.0,-1.1,0.0,342.0,47.1*,62.2*
CC(=O)N(C(C)=O)c1ncnc2c1c(-c1ccc(Cl)cc1)nn2C(C)(C)C,27.3*,i,90.5,1.0,-1.5,250.8,27.5*,29.7*
CO[C@H]1CN(C)C(=O)c2ccc(NC(=O)C3CCC3)cc2OC[C@H](C)N(CC2CCCCC2)C[C@@H]1C,0.7,/,/,/,/,/,/,/
CC(=O)N1CCc2cc3nc(C)cc(C)c3cc21,25.5*,i,105.2,-2.9,-1.5,185.1,1.9,3.1
Cc1ccsc1-c1nc(CN2CCN(C)C(=O)[C@@H]2C)c(C)o1,0.2,i,109.3,0.1,5.8,303.4,/,/
Nc1[nH]c(C(=O)c2ccc(Cl)cc2)c(-c2ccc(Br)cc2)c1C(=O)NCc1ccc(Cl)cc1Cl,-0.3,/,/,/,/,/,/,/
COC(=O)c1ccc2c(=O)n(CCCCCC(=O)N3CCN(c4ccccc4)CC3)c(=O)[nH]c2c1,0.3,i,106.9,1.3,-3.9,i,/,/
CC1CCCCN1Cc1c(O)ccc2c(=O)c(-c3ccc(Cl)cc3)coc12 (stereo unspecified),17.4*,i,96.0,-2.9,-1.1,323.1,26.6*,26.5*
CCN1C(=O)c2cccc3c(S(=O)(=O)NCC4CCCO4)ccc1c23 (stereo unspecified),57.3*,i,91.8,-3.5,-1.8,429.2,70.9*,65.5*
Cc1oc2c(CN3CCCC3)c(O)ccc2c(=O)c1Oc1ccccc1Br,82.6*,?,99.3,-0.7,-0.1,301.1,55.8*,76.0*
Cc1c(C(C)CCCO)oc(=O)c2c1Oc1c(C)c(C(C)C[C@H](C)O)oc(=O)c1C2 (stereo partly specified),0.5,/,114.4,-0.1,-1.6,270.3,/,/

# High-throughput results: PubChem, several laboratories
